pIC50: −log10 of the molar value. Values joined by “and” are separate entries in the source; they are usually repeats but may differ in a detail not shown here. Equal entries are not always repeated.
Each compound was assayed against T1, 3-oxo-5-alpha-steroid 4-dehydrogenase 1 (Homo sapiens, UniProt P18405) (assay: Inhibitory activity against 5-alpha-reductase type 1 in cell culture system using LNCaP cells (androgen-sensitive human prostatic cancer cell line)).
T1 sequence (P18405 whole entry): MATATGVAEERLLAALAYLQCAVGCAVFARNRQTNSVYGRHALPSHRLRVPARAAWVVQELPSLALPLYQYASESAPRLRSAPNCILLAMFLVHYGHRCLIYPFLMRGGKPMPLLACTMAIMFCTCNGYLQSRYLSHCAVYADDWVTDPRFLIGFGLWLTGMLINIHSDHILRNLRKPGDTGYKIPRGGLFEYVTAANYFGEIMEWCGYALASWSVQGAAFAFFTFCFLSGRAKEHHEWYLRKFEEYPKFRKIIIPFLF
Type: cell-based
In short: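 LNCaP cells (express 5aR-1 only) seeded at 2×10⁵ cells/mL/well, grown 24 h in medium with 5% hormone-free FBS. Then exposed to [³H]-testosterone plus test sample (final 0.5% DMSO) for 18 h. Medium extracted with ethyl acetate, [³H]-T and [³H]-DHT separated by TLC. Conversion = DHT radioactivity/(T+DHT). IC50 ([…]) relative to 0.5% DMSO control.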

Row | Compound | pIC50
1 | C=CCc1c(OC(=O)c2ccccc2)ccc2ccc(=O)oc12 | 6.31
2 | C=CCc1c(O)ccc2ccc(=O)oc12 | 6.00
3 | CC(C)(C)NC(=O)[C@H]1CC[C@H]2[C@@H]3CC[C@H]4NC(=O)C=C[C@]4(C)[C@H]3CC[C@]12C [FINASTERIDE] | 4.27 and 4.28
4 | C=CCc1c(OC)ccc2ccc(=O)oc12 | < 4.73
5 | O=c1ccc2ccc(O)cc2o1 [UMBELLIFERONE] | < 3.91
6 | C#CC(C)(C)Oc1ccc2ccc(=O)oc2c1CC=C | < 4.83
7 | C=CC(C)(C)Oc1ccc2ccc(=O)oc2c1 | 5.89
8 | C=CCc1c(OCC(C)=O)ccc2ccc(=O)oc12 | < 4.11
9 | C=CCc1cc2ccc(=O)oc2cc1O | 5.08
10 | C=CCOc1ccc2ccc(=O)oc2c1 [7-ALLYLOXYCOUMARIN] | < 4.00
11 | C=CCc1c(OC(=O)Nc2ccccc2)ccc2ccc(=O)oc12 | 6.21
12 | C=CCc1c(OCCO)ccc2ccc(=O)oc12 | < 4.09
13 | C#CC(C)(C)Oc1ccc2ccc(=O)oc2c1 | < 4.06
14 | C#CCOc1ccc2ccc(=O)oc2c1 | < 4.00
15 | C=CCc1c(OC(C)(C)C=C)ccc2ccc(=O)oc12 | 4.30
16 | C=CCc1c(OC(C)=O)ccc2ccc(=O)oc12 | 6.09
17 | C=CCc1c(OCc2ccccc2)ccc2ccc(=O)oc12 | < 4.86

— ChEMBL document CHEMBL1133940, “A novel class of inhibitors for steroid 5alpha-reductase: synthesis and evaluation of umbelliferone derivatives” (Bioorg Med Chem Lett, 2001)
